Activity calls are given as the source filed them. The rule behind the calls is not given here.
Legend:
Trypanosoma cruzi [1] = assay: Trypanocidal activity against Trypanosoma cruzi TINF/CH/1956/Tulahuen DTU 6 trypamastigotes derived from infected Balb/c albino mouse after 24 hrs by resazurin dye based assay; assay type: functional, organism-based; conditions: TINF/CH/1956/Tulahuen DTU 6, 24 h
Method in brief: (§1)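 Bloodstream trypomastigotes taken from mice at peak parasitaemia were seeded at 2×10^6 mL^-1 in RPMI with 10% FBS. Compounds were added at 50–0.2 µM and incubated 24 h at 37 °C, 5% CO2, then with resazurin for 4 h. SDS was added and absorbance read at 570/600 nm. IC50 was fitted; triplicate, four separate determinations.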

Vero = assay: Cytotoxicity against African green monkey Vero cells assessed as reduction in cell viability after 72 hrs by resazurin dye based assay; conditions: Chlorocebus sabaeus
Method in brief: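 Vero monkey kidney cells grown at 37 °C, 5 % CO2, in RPMI with 10 % heat-inactivated FBS. Seeded at 1.25 × 10^4 mL-1 with compound at 1000 to 1 µM (DMSO 0.01 % v/v). After 48 h, resazurin added for a further 24 h, then SDS. Absorbance read at 570/600 nm. IC50 from triplicates in four separate determinations.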

Trypanosoma cruzi [2] = assay: Trypanocidal activity against Trypanosoma cruzi MHOM/Pe/2011/Arequipa DTU 5 amastigotes infected in African green monkey Vero cells assessed as reduction in infected cells after 72 hrs by Giemsa-staining based microscopic assay; assay type: functional, organism-based; conditions: MHOM/Pe/2011/Arequipa DTU 5, Vero
Method in brief: (§2)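 Infected Vero cell cultures were exposed for 72 h to a range of concentrations. Infected cells were counted microscopically on Giemsa-stained preparations and expressed relative to infected untreated controls. Values are means of three separate determinations; IC50 was derived by curve fitting.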

Trypanosoma cruzi [3] = assay: Trypanocidal activity against Trypanosoma cruzi TINF/CH/1956/Tulahuen DTU 6 amastigotes infected in African green monkey Vero cells after 72 hrs by Giemsa-staining based microscopic assay; assay type: functional, organism-based; conditions: TINF/CH/1956/Tulahuen DTU 6, Vero
Method in brief: (§3)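 Vero cells were seeded at 1×10^4/well on coverslips. After 24 h they were infected with culture-derived trypomastigotes (MOI 1:10, 24 h), then washed. Compounds were added at 100–0.2 µM (DMSO 0.01% v/v) for 72 h at 37 °C, 5% CO2. Slides were methanol-fixed and Giemsa-stained; amastigotes and infected cells were counted over 500 host cells. IC50 was derived by curve fitting; triplicate wells, four separate determinations.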

Trypanosoma cruzi [4] = assay: Trypanocidal activity against Trypanosoma cruzi MHOM/Pe/2011/Arequipa DTU 5 trypamastigotes derived from infected Balb/c albino mouse after 24 hrs by resazurin dye based assay; assay type: functional, organism-based; conditions: MHOM/Pe/2011/Arequipa DTU 5, 24 h; method in brief: as §1
Trypanosoma cruzi [5] = assay: Trypanocidal activity against Trypanosoma cruzi MHOM/Pe/2011/Arequipa DTU 5 amastigotes infected in African green monkey Vero cells assessed as infected cells at 50 uM after 72 hrs by Giemsa-staining based microscopic assay relative to control; assay type: functional; method in brief: as §2
Trypanosoma cruzi [6] = assay: Trypanocidal activity against Trypanosoma cruzi MHOM/Pe/2011/Arequipa DTU 5 amastigotes infected in African green monkey Vero cells after 72 hrs by Giemsa-staining based microscopic assay; assay type: functional, organism-based; conditions: MHOM/Pe/2011/Arequipa DTU 5, Vero; method in brief: as §3
Mus musculus [7] = assay: (§4) Hepatotoxicity in Balb/c mouse infected with Trypanosoma cruzi MHOM/Pe/2011/Arequipa DTU 5 trypamastigotes assessed as change in total bilirubin level at 100 mg/kg, po once daily for 5 consecutive days starting from day 75 post infection measured on day 127 post infection by biochemical analysis relative to control; assay type: toxicity, organism-based; conditions: in vivo
[8] = molecular target: Superoxide dismutase [Cu-Zn] (Homo sapiens, UniProt P00441); assay: Inhibition of human erythrocyte CuZn-SOD by UV-Visible spectrophotometric method
Method in brief: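 SOD activity of parasite Fe-SOD and human CuZn-SOD was measured spectrophotometrically by the Beyer and Fridovich method, with compounds at 1–100 µM. Values are averages of three rate determinations; IC50 was obtained by linear regression and differences were tested by Newman-Keuls.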

[9] = Selectivity index, ratio of IC50 for African green monkey Vero cells to IC50 for Trypanosoma cruzi MHOM/Pe/2011/Arequipa DTU 5 amastigotes infected in African green monkey Vero cells; assay type: toxicity; conditions: read-out: Ratio IC50
Method in brief: (§5)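 SI is Vero IC50 divided by the IC50 for the stated parasite form. For Vero cytotoxicity, cells were seeded at 1.25×10^4 mL^-1 with compounds at 1000–1 µM, incubated 48 h, then given resazurin for a further 24 h (72 h total), with absorbance read at 570/600 nm. Triplicate, four determinations.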

[10] = Selectivity index, ratio of IC50 for African green monkey Vero cells to IC50 for Trypanosoma cruzi MHOM/Pe/2011/Arequipa DTU 5 trypamastigotes derived from infected Balb/c albino mouse; assay type: toxicity; conditions: read-out: Ratio IC50; method in brief: as §5
[11] = Selectivity index, ratio of IC50 for African green monkey Vero cells to IC50 for Trypanosoma cruzi TINF/CH/1956/Tulahuen DTU 6 amastigotes infected in African green monkey Vero cells; assay type: toxicity; conditions: read-out: Ratio IC50; method in brief: as §5
Trypanosoma cruzi [12] = assay: Antitrypanosomal activity against Trypanosoma cruzi MHOM/Pe/2011/Arequipa DTU 5 trypamastigotes infected in Balb/c mouse assessed as reduction in Ig-G level in serum at 100 mg/kg, po pretreated once daily for 5 consecutive days starting from day 10 post infection followed by cyclophosphamide-induced immunosuppression on day 100 post infection every 4 days for a maximum of 3 doses measured on day 127 post infection by ELISA; assay type: functional, organism-based
[13] = Selectivity index, ratio of IC50 for African green monkey Vero cells to IC50 for Trypanosoma cruzi TINF/CH/1956/Tulahuen DTU 6 trypamastigotes derived from infected Balb/c albino mouse; assay type: toxicity; conditions: read-out: Ratio IC50; method in brief: as §5
Trypanosoma cruzi [14] = assay: Trypanocidal activity against Trypanosoma cruzi IRHOD/CO/2008/SN3 DTU 1 trypamastigotes derived from infected Balb/c albino mouse after 24 hrs by resazurin dye based assay; assay type: functional, organism-based; conditions: IRHOD/CO/2008/SN3 DTU 1, 24 h; method in brief: as §1
Trypanosoma cruzi [15] = assay: Antitrypanosomal activity against Trypanosoma cruzi MHOM/Pe/2011/Arequipa DTU 5 trypamastigotes infected in Balb/c mouse assessed as reduction in splenomegaly at 100 mg/kg, po once daily for 5 consecutive days starting from day 10 post infection measured on day 127 post infection relative to control; assay type: functional; parameters: scale not given: the % may be the effect or the level left
Mus musculus [16] = assay: as §4, with “alkaline phosphatase” for “total bilirubin”, “[…],” for “100 mg/kg,”; assay type: toxicity, organism-based; conditions: in vivo
Method in brief: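 Serum clinical chemistry in Arequipa-infected female BALB/c mice. Oral 20 mg·kg-1 per day for 5 days, started day 10 or day 75 pi. Samples taken at day 16 pi or day 81 pi, and on necropsy day. Markers: CK-MB and LDH (U/L), AST, ALT and alkaline phosphatase (U/L), total bilirubin. Results scored relative to infected untreated controls; uninfected reference n = 15.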

Trypanosoma cruzi [17] = assay: Trypanocidal activity against Trypanosoma cruzi IRHOD/CO/2008/SN3 DTU 1 amastigotes infected in African green monkey Vero cells after 72 hrs by Giemsa-staining based microscopic assay; assay type: functional, organism-based; conditions: IRHOD/CO/2008/SN3 DTU 1, Vero; method in brief: as §3
[18] = Selectivity index, ratio of IC50 for African green monkey Vero cells to IC50 for Trypanosoma cruzi IRHOD/CO/2008/SN3 DTU 1 trypamastigotes derived from infected Balb/c albino mouse; assay type: toxicity; conditions: read-out: Ratio IC50; method in brief: as §5

Chain of Superoxide dismutase [Cu-Zn] (P00441 whole entry): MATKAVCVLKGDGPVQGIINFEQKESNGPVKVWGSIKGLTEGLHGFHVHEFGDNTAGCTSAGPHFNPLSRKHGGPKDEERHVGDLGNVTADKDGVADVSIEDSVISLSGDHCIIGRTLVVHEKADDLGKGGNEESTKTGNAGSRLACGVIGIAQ

| SMILES | IC50 (Trypanosoma cruzi [1]) [µM] | IC50 (Vero) [µM] | IC50 (Trypanosoma cruzi [2]) [µM] | IC50 (Trypanosoma cruzi [3]) [µM] | IC50 (Trypanosoma cruzi [4]) [µM] | Activity (Trypanosoma cruzi [5]) [%] | IC50 (Trypanosoma cruzi [6]) [µM] | Activity (Mus musculus [7]) [%] | IC50 [8] [µM] | selectivity ratio [9] | selectivity ratio [10] | selectivity ratio [11] | Activity (Trypanosoma cruzi [12]) | selectivity ratio [13] | IC50 (Trypanosoma cruzi [14]) [µM] | Activity (Trypanosoma cruzi [15]) | Activity (Mus musculus [16]) [%] | IC50 (Trypanosoma cruzi [17]) [µM] | selectivity ratio [18] |
| --- | --- | --- | --- | --- | --- | --- | --- | --- | --- | --- | --- | --- | --- | --- | --- | --- | --- | --- | --- |
| O=C(Cn1ccnc1[N+](=O)[O-])NCc1ccccc1 [BENZNIDAZOLE] | 15.1 | 23.2 | 15.1 | 10 | 12.4 | 20 | 8.3 | – | – | – | – | – | – | – | – | – | – | – | – |
| COc1ccc(C(=O)CCN2CCN(c3ccc(Cl)cc3)CC2)cc1 | 2.9 | 300 | 6.4 | 3.8 | 3.4 | 15 | 3.6 | < 10 | 100 | 82.4 | 89.6 | 78.7 | Active | 103 | 3.9 | 52% | < 10 | 5.8 | 76.1 |
| COc1ccc(C(=O)CCN2CCN(c3ccc([N+](=O)[O-])cc3)CC2)cc1 | 14.5 | 587 | 47.9 | 33.6 | 11.7 | 52 | 29.4 | < 10 | > 100 | 20 | 50.4 | 17.5 | inactive | 40.6 | 3.1 | Active | < 10 | 30.5 | 187 |
| COc1ccc(C(=O)CCN2CCN(c3ccc(F)cc3)CC2)cc1 | 1.2 | 55 | 1.9 | 1.6 | 1.1 | 7 | 0.6 | < 10 | 146 | 88.7 | 49.1 | 34.6 | inactive | 47.4 | 1.4 | Active | < 10 | 3.1 | 39.9 |
